# Results reported in ChEMBL document CHEMBL1955823, “Imidazo[1,2-a]pyrazines as novel PI3K inhibitors” (Bioorg Med Chem Lett, 2012).
# Experiments:
# [1] = biological target: Insulin receptor (Homo sapiens) (UniProt P06213); assay: Inhibition of INS-R at 5 to 10 uM
# [2] = biological target: Serine/threonine-protein kinase pim-1 (Homo sapiens) (UniProt P11309); assay: Inhibition of PIM1 at 5 to 10 uM
# [3] = biological target: T1, NUAK family SNF1-like kinase 1 (Homo sapiens) (UniProt O60285); assay: Inhibition of ARK5 at 5 to 10 uM
# T1 sequence (whole entry): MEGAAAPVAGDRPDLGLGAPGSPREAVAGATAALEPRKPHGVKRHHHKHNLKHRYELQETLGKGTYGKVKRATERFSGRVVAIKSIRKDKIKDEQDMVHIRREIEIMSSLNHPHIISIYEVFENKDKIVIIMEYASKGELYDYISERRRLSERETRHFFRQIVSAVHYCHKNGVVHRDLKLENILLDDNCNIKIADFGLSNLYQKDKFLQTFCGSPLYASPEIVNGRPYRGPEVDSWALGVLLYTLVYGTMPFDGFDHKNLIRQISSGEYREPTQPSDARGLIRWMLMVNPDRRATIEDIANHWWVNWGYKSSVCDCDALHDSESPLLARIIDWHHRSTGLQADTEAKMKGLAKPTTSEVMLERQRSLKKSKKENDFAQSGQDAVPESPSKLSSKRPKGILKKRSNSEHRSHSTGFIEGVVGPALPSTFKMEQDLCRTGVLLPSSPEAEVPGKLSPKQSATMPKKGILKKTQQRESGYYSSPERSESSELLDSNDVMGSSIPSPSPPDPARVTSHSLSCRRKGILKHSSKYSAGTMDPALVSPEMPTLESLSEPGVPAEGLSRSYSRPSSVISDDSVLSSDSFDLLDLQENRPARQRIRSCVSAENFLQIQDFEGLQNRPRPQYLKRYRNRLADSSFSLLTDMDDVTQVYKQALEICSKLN
# [4] = test system: Serine/threonine-protein kinase B-raf (Homo sapiens), P15056 [V600E]; assay: Inhibition of BRAF V600E mutant at 5 to 10 uM
# Sequence of Serine/threonine-protein kinase B-raf (Homo sapiens), P15056 [V600E] (P15056 whole entry V600E): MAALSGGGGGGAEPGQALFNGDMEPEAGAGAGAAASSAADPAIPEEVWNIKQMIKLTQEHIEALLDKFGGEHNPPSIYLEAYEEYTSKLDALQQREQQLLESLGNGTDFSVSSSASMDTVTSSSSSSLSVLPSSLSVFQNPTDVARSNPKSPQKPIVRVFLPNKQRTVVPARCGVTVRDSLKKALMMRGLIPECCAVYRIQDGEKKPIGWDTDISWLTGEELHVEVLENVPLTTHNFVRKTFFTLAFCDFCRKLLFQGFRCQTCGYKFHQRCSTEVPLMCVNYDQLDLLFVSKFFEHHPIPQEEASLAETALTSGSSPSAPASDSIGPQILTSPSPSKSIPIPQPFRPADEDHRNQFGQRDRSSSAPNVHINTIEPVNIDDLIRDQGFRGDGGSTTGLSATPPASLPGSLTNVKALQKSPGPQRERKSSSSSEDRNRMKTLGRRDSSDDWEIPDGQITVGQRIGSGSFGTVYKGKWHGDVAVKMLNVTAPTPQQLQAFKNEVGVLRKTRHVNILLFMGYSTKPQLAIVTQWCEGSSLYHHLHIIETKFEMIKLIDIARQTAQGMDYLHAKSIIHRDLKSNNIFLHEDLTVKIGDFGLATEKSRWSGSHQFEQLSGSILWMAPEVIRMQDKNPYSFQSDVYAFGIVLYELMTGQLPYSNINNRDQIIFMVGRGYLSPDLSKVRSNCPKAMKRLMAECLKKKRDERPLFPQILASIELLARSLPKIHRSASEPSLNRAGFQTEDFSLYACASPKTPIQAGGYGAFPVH
# [5] = biological target: Dual specificity mitogen-activated protein kinase kinase 1 (Homo sapiens) (UniProt Q02750); assay: Inhibition of MEK1 at 5 to 10 uM
# [6] = biological target: PI3-kinase p110-delta/p85-alpha (Homo sapiens, UniProt O00329); assay: Inhibition of human PI3K p110delta/p85alpha; type: protein-complex assay; conditions: read-out: Ki(app)
# Sequence of PI3-kinase p110-delta/p85-alpha (P27986 whole entry): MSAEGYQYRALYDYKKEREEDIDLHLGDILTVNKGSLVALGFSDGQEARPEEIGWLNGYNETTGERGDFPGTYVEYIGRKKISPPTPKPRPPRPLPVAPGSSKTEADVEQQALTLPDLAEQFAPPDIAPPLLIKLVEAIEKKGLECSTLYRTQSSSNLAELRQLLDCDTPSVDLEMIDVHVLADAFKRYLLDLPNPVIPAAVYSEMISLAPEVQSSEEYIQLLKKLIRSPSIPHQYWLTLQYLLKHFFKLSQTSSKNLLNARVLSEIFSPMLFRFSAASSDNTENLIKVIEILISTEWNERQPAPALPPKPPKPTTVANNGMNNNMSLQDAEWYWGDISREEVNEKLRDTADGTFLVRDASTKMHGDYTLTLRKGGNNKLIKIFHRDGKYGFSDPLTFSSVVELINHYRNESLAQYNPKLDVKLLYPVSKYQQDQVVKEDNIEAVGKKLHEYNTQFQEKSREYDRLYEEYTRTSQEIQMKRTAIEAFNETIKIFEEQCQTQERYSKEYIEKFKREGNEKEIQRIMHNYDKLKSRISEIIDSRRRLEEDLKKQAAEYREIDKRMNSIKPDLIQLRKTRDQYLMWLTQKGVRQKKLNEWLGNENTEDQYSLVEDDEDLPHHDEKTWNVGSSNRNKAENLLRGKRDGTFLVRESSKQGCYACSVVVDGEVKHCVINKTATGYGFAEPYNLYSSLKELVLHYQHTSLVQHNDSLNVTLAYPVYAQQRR
# Sequence of PI3-kinase p110-delta/p85-alpha (O00329 whole entry): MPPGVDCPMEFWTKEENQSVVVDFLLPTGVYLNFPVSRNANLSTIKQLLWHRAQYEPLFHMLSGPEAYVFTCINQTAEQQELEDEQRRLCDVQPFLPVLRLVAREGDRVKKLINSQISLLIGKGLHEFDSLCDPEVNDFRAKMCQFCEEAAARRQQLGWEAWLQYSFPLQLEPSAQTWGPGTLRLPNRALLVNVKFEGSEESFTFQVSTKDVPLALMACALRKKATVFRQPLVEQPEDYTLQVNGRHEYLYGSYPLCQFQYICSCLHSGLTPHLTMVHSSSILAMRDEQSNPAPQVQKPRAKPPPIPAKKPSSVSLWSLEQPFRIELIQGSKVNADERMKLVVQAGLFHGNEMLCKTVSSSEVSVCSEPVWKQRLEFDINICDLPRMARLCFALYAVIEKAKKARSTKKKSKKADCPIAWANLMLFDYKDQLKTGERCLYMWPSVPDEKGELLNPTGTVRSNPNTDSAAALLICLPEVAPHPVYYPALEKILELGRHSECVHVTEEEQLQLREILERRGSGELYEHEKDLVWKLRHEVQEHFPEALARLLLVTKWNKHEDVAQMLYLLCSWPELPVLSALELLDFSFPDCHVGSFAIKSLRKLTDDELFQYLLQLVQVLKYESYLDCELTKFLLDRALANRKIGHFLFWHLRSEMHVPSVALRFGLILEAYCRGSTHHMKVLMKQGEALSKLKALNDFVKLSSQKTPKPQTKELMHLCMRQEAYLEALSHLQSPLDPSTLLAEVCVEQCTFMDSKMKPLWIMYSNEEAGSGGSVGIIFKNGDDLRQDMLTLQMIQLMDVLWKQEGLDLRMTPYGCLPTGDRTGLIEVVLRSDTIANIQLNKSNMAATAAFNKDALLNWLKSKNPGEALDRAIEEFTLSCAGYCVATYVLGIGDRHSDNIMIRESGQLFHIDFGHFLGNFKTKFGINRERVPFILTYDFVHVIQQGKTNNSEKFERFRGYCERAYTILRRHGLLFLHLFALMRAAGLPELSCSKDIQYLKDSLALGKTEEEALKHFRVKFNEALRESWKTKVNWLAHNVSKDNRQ
# PI3K p110 beta/p85 alpha = PI3K p110 beta/p85 alpha (Homo sapiens, UniProt P42338); assay: Inhibition of human PI3K p110beta/p85alpha; type: protein-complex assay; conditions: read-out: Ki(app)
# Sequence of PI3K p110 beta/p85 alpha (P27986 whole entry): as the sequence (P27986 whole entry) above
# Sequence of PI3K p110 beta/p85 alpha (P42338 whole entry): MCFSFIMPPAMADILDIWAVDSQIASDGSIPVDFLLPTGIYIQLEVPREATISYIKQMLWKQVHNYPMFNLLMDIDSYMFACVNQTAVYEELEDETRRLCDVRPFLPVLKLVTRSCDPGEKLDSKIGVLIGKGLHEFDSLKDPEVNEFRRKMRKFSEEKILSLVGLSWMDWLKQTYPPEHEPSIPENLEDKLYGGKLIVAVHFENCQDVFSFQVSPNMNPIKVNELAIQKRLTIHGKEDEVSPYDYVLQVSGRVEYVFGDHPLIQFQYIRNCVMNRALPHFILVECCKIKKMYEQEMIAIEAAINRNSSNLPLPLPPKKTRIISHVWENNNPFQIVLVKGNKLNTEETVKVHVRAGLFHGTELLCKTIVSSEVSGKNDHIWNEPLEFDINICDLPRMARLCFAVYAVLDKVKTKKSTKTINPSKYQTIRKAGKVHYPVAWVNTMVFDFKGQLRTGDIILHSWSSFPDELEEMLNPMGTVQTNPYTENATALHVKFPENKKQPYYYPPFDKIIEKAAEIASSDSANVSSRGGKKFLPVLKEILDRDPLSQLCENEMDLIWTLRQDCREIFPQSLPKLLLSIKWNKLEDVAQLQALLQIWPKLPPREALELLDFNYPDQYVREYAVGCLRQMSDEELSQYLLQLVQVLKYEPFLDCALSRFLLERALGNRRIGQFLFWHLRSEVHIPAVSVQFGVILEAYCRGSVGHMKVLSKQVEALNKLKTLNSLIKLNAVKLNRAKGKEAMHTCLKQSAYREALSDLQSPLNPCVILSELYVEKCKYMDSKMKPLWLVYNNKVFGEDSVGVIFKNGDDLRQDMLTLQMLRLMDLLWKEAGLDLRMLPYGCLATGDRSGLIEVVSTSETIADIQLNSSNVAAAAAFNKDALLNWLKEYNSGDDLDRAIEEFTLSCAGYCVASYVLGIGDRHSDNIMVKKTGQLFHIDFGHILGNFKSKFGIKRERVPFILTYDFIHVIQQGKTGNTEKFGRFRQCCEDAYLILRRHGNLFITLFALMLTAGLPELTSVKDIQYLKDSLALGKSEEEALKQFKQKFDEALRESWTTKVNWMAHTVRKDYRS
# [7] = biological target: Receptor-type tyrosine-protein kinase FLT3 (Homo sapiens) (UniProt P36888); assay: Inhibition of FLT3 at 5 to 10 uM
# [8] = biological target: Serine/threonine-protein kinase pim-2 (Homo sapiens) (UniProt Q9P1W9); assay: Inhibition of PIM2 at 5 to 10 uM
# [9] = biological target: Epidermal growth factor receptor (Homo sapiens) (UniProt P00533); assay: Inhibition of EGF-R at 5 to 10 uM
# Homo sapiens = species on record: Homo sapiens; assay: Selectivity ratio of Kiapp for human PI3K p110alpha/p85alpha to Kiapp for human PI3K p110delta/p85alpha
# [10] = biological target: PI3-kinase p110-alpha/p85-alpha (Homo sapiens, UniProt P42336); assay: Inhibition of PI3K p110alpha/p85alpha; type: protein-complex assay
# Sequence of PI3-kinase p110-alpha/p85-alpha (P27986 whole entry): as the sequence (P27986 whole entry) above
# Sequence of PI3-kinase p110-alpha/p85-alpha (P42336 whole entry): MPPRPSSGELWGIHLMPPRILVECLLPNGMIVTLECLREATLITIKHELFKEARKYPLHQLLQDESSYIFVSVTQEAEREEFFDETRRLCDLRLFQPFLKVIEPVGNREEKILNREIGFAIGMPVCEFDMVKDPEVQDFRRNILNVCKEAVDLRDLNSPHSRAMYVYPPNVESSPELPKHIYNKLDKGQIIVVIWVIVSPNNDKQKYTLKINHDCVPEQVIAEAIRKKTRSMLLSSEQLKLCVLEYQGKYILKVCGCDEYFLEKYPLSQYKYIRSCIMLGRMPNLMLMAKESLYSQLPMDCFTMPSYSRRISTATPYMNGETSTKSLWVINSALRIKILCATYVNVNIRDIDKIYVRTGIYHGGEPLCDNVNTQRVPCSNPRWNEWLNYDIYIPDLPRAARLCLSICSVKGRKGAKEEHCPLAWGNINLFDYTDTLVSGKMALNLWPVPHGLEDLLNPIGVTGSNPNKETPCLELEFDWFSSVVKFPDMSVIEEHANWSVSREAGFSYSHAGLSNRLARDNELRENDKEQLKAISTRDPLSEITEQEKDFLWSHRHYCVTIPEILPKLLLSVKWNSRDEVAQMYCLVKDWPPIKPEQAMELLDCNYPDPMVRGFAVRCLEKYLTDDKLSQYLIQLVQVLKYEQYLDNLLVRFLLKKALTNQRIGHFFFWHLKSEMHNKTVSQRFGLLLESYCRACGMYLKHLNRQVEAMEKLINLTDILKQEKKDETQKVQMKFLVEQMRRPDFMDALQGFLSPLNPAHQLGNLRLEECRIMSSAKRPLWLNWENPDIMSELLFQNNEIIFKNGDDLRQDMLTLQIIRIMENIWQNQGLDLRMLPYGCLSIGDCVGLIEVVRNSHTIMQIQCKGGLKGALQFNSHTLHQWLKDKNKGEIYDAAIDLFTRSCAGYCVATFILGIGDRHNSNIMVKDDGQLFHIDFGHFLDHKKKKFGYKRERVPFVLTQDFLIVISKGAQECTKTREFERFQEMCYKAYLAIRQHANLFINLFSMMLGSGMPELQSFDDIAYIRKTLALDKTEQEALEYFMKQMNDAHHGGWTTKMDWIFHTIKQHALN
# In short: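 Biochemical kinase assay following the kit manufacturer's protocol with a modified kinase buffer (50 mM HEPES pH 7.5, 3 mM MgCl2, 100 mM NaCl, 1 mM EGTA, 0.04% CHAPS, 2 mM TCEP, 0.01 mg/ml BGG); 10 nM enzyme; ATP 50 µM; values are averages of two independent experiments, each in duplicate.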
# CYP3A4 = CYP3A4 (Homo sapiens, UniProt P08684); assay: Inhibition of CYP3A4 at 10 uM; type: ADME
# In short: (§1)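 CYP isoform panel (1A2, 2C9, 2C19, 2D6, 3A4); percent inhibition recorded at 10 µM test compound; run in duplicate by an outside contractor.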
# CYP2C19 = CYP2C19 (Homo sapiens, UniProt P33261); assay: Inhibition of CYP2C19 at 10 uM; type: ADME; in short: as §1
# CYP1A2 = biological target: T2, CYP1A2 (Homo sapiens, UniProt P05177); assay: Inhibition of CYP1A2 at 10 uM; type: ADME; in short: as §1
# T2 sequence (P05177 whole entry): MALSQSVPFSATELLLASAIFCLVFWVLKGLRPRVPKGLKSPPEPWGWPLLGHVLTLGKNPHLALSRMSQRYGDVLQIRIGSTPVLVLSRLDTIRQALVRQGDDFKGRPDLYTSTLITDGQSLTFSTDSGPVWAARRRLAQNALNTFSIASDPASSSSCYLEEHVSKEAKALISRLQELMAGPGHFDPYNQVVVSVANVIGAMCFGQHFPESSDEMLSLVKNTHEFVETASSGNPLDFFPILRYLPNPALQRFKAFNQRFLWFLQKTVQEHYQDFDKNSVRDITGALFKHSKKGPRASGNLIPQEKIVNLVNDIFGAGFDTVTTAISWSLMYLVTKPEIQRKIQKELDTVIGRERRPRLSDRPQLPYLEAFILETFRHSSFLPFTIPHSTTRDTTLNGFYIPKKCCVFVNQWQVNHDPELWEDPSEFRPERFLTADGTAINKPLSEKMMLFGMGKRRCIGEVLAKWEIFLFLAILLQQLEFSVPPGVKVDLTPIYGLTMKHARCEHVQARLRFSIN
# CYP2D6 = CYP2D6 (Homo sapiens, UniProt P10635); assay: Inhibition of CYP2D6 at 10 uM; type: ADME; in short: as §1
# [11] = Metabolic stability in mouse liver microsomes assessed as compound remaining at 1 uM after 30 mins
# CYP2C9 = CYP2C9 (Homo sapiens, UniProt P11712); assay: Inhibition of CYP2C9 at 10 uM; type: ADME; in short: as §1
# [12] = Metabolic stability in human liver microsomes assessed as compound remaining at 1 uM after 30 mins
# Sequence of Serine/threonine-protein kinase pim-1 (Homo sapiens) (P11309 whole entry, looked up): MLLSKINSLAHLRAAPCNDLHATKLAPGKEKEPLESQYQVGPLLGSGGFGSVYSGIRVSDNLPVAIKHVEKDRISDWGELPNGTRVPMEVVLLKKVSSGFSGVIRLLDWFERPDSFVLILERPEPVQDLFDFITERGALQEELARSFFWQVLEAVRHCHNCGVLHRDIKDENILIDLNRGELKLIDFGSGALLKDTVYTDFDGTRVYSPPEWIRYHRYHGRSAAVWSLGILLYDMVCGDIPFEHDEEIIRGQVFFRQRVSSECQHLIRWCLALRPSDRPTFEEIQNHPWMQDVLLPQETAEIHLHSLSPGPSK
Structure (SMILES),inhibition [1],inhibition [2],inhibition [3],inhibition [4],inhibition [5],Ki [6],Ki (PI3K p110 beta/p85 alpha),inhibition [7],inhibition [8],inhibition [9],Ratio Ki(app) (Homo sapiens),IC50 [10],inhibition at 10 µM (CYP3A4),inhibition at 10 µM (CYP2C19),inhibition at 10 µM (CYP1A2),inhibition at 10 µM (CYP2D6),"remaining at 0.5 h, 1 µM [11]",inhibition at 10 µM (CYP2C9),"remaining at 0.5 h, 1 µM [12]"
CN(C)CCCNC(=O)c1cn2cc(-c3cccc4[nH]ncc34)nc(N3CCOCC3)c2n1,50%,< 50%,< 50%,< 50%,< 50%,3.6 nM,> 500 nM,< 50%,< 50%,< 50%,12.2,35 nM,,,,,,,
CNC(=O)c1cn2cc(-c3cccc4[nH]ncc34)nc(N3CCOCC3)c2n1,50%,< 50%,< 50%,< 50%,< 50%,17.1 nM,> 500 nM,< 50%,< 50%,< 50%,6,,,,,,,,
CS(=O)(=O)N1CCN(Cc2cn3c(Cl)c(-c4cccc5[nH]ncc45)nc(N4CCOCC4)c3n2)CC1,50%,< 50%,< 50%,< 50%,< 50%,65 nM,> 500 nM,< 50%,< 50%,< 50%,3.2,145 nM,< 25%,< 25%,< 25%,< 25%,28%,< 25%,35%
CS(=O)(=O)N1CCN(Cc2nc3c(N4CCOCC4)nc(-c4cccc5[nH]ncc45)cn3c2Br)CC1,50%,< 50%,< 50%,< 50%,< 50%,8 nM,> 500 nM,< 50%,< 50%,< 50%,10.8,47 nM,,,,,,,
O=C(NCCN1CCOCC1)c1cn2cc(-c3cccc4[nH]ncc34)nc(N3CCOCC3)c2n1,50%,< 50%,< 50%,< 50%,< 50%,6.5 nM,> 500 nM,< 50%,< 50%,< 50%,10,,,,,,,,
CS(=O)(=O)N1CCN(Cc2cn3c(C#N)c(-c4cccc5[nH]ncc45)nc(N4CCOCC4)c3n2)CC1,50%,< 50%,< 50%,< 50%,< 50%,43 nM,> 500 nM,< 50%,< 50%,< 50%,9.5,194 nM,,,,,,,
COCCCNC(=O)c1cn2cc(-c3cccc4[nH]ncc34)nc(N3CCOCC3)c2n1,50%,< 50%,< 50%,< 50%,< 50%,2.8 nM,> 500 nM,< 50%,< 50%,< 50%,21.4,31 nM,,,,,,,
CS(=O)(=O)N1CCN(Cc2cn3cc(-c4cccc5[nH]ncc45)nc(N4CCOCC4)c3n2)CC1,50%,< 50%,< 50%,< 50%,< 50%,,> 500 nM,< 50%,< 50%,< 50%,,,< 25%,< 25%,< 25%,< 25%,32%,< 25%,48%
